According to article PMC10433466 (ACS Omega, 2023):
Values after ≈ are worked out from the molar mass of the structure shown. Values joined by “and” are separate entries in the source; they are usually repeats but may differ in a detail not shown here. Equal entries are not always repeated.

How the values were obtained:
P. aeruginosa PA86052 [1] = assay: Checkerboard assay with BLs; format: cell-based
P. aeruginosa PA108590 [2] = assay: Checkerboard assay with BLs; format: cell-based
P. aeruginosa PA107092 = assay: Checkerboard assay with BLs; format: cell-based
P. aeruginosa PA88949 = assay: Checkerboard assay with BLs; format: cell-based
P. aeruginosa PA109084 = assay: Checkerboard assay with BLs; format: cell-based
P. aeruginosa PAO1 [3] = assay: Checkerboard RIF potentiation in CAMHB and Mg2+-supplemented CAMHB; format: cell-based; conditions: RIF alone
Outline: (§1)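 Checkerboard in CAMHB: the antibiotic or BL/BLI was twofold serially diluted on one axis and the adjuvant on the other. The inoculum was prepared as for MIC (0.5 McFarland, 1:50, about 5 × 10^5 cfu/mL) and plates ran at 37 °C overnight, with turbidity read at 595 nm. Each FIC is combination MIC over single-agent MIC, and FICI is their sum: ≤0.5 synergy, 0.5–4 additive, >4 antagonism. Runs were done at least twice.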

E. coli ATCC 25922 = assay: Antimicrobial susceptibility assay; format: cell-based; conditions: Escherichia coli, ATCC25922, read-out: minimum inhibitory concentration (MIC)
Outline: (§2)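 Broth microdilution following CLSI guidance. An overnight culture was adjusted in saline to 0.5 McFarland, diluted 1:50 in CAMHB and inoculated at about 5 × 10^5 cfu/mL final. Agents were twofold serially diluted in CAMHB, mixed with equal volumes of inoculum and held at 37 °C overnight. MIC was the lowest concentration without visible turbidity, read at 595 nm. Runs were done at least twice and repeated if outside twofold agreement.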

P. aeruginosa PAO1 [4] = conditions: cited from earlier work
P. aeruginosa PAO1 [5] = assay: Antimicrobial susceptibility assay; format: cell-based; conditions: Pseudomonas aeruginosa, PAO1, read-out: minimum inhibitory concentration (MIC)
Outline: as §2

A. baumannii ATCC 17978 = assay: Antimicrobial susceptibility assay; format: cell-based; conditions: Acinetobacter baumannii, ATCC17978, read-out: minimum inhibitory concentration (MIC)
Outline: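 CLSI broth microdilution. Overnight culture adjusted in saline to 0.5 McFarland, then diluted 1:50 in cation-adjusted Mueller Hinton broth to about 5 × 10^5 cfu/mL final. Test compound twofold serially diluted in the same broth, mixed with an equal volume of inoculum, incubated at 37 °C overnight. MIC is the lowest concentration without visible turbidity (595 nm). Run at least twice; repeated if outside twofold agreement.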

P. aeruginosa PAO1 [6] = assay: Checkerboard assay, antibiotic potentiation; format: cell-based; conditions: PMBN (7 μM) vs 2c 8 μg/mL (2 μM)
Outline: as §1

P. aeruginosa PA86052 [7] = assay: Potentiation of BL/BLI; format: cell-based
Outline: as §1

P. aeruginosa PAO1 [8] = assay: Outer membrane permeabilization assay; format: cell-based; conditions: NPN 10 μM
Outline: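 PAO1 suspension (OD600 0.4–0.6) was incubated with NPN (10 μM final) in 5 mM HEPES, 5 mM glucose and 5 μM CCCP for 30 min at room temperature in the dark. Test compound was then added at varying concentrations, and fluorescence (ex 350 / em 420 nm) was recorded every 30 s.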

P. aeruginosa PA108590 [9] = assay: Potentiation of BL/BLI; format: cell-based
Outline: as §1

[10] = ATM/AVI in the presence of 8 μg/mL compound 3 (3.5 μM) or PMBN (7 μM)
[11] = ATM/AVI with 8 μg/mL compound 3 (3.5 μM) or PMBN (7 μM)
[12] = CAZ/AVI in the presence of 8 μg/mL compound 3 (3.5 μM) or PMBN (7 μM)
[13] = CAZ/AVI with 8 μg/mL compound 3 (3.5 μM) or PMBN (7 μM)
[14] = CTZ/TAZ in the presence of 8 μg/mL compound 3 (3.5 μM) or PMBN (7 μM)
[15] = CTZ/TAZ with 8 μg/mL compound 3 (3.5 μM) or PMBN (7 μM)
[16] = IMI/REL in the presence of 8 μg/mL compound 3 (3.5 μM) or PMBN (7 μM)
[17] = IMI/REL with 8 μg/mL compound 3 (3.5 μM) or PMBN (7 μM)
[18] = MER/VAB in the presence of 8 μg/mL compound 3 (3.5 μM) or PMBN (7 μM)
[19] = MER/VAB with 8 μg/mL compound 3 (3.5 μM) or PMBN (7 μM)

C[C@H]1[C@H](NC(=O)/C(=N\OC(C)(C)C(=O)O)c2csc(N)n2)C(=O)N1S(=O)(=O)O [ATM, aztreonam]
MICBL (P. aeruginosa PA86052 [1]; ATM alone): 32 µg/mL
MICBL (P. aeruginosa PA108590 [2]; ATM alone): 32 µg/mL

CC(C)(O/N=C(\C(=O)N[C@@H]1C(=O)N2C(C(=O)[O-])=C(C[n+]3ccccc3)CS[C@H]12)c1csc(N)n1)C(=O)O [CAZ, ceftazidime]
MICBL (P. aeruginosa PA86052 [1]; CAZ alone): 64 µg/mL
MICBL (P. aeruginosa PA108590 [2]; CAZ alone): 64 µg/mL
MICBL (P. aeruginosa PA107092; CAZ alone): 128 µg/mL

Cn1c(N)c(NC(=O)NCCN)c[n+]1CC1=C(C(=O)O)N2C(=O)[C@@H](NC(=O)/C(=N\OC(C)(C)C(=O)[O-])c3nsc(N)n3)[C@H]2SC1 [CTZ, ceftolozane]
MICBL (P. aeruginosa PA86052 [1]; CTZ alone): 8 µg/mL and 4 µg/mL
MICBL (P. aeruginosa PA108590 [2]; CTZ alone): 8 µg/mL and 4 µg/mL
MICBL (P. aeruginosa PA88949; CTZ alone): 4 µg/mL
MICBL (P. aeruginosa PA109084; CTZ alone): 8 µg/mL and 4 µg/mL
MICBL (P. aeruginosa PA107092; CTZ alone): 4 µg/mL

C[C@@H](O)[C@H]1C(=O)N2C(C(=O)O)=C(SCCN=CN)C[C@H]12 [IMI, imipenem]
MICBL (P. aeruginosa PA86052 [1]; IMI alone): 64 µg/mL and 32 µg/mL
MICBL (P. aeruginosa PA108590 [2]; IMI alone): 32 µg/mL
MICBL (P. aeruginosa PA88949; IMI alone): 64 µg/mL
MICBL (P. aeruginosa PA109084; IMI alone): 16 µg/mL
MICBL (P. aeruginosa PA107092; IMI alone): 32 µg/mL

C[C@@H](O)[C@H]1C(=O)N2C(C(=O)O)=C(S[C@@H]3CN[C@H](C(=O)N(C)C)C3)[C@H](C)[C@H]12 [MER, meropenem]
MICBL (P. aeruginosa PA86052 [1]; MER alone): 16 µg/mL
MICBL (P. aeruginosa PA108590 [2]; MER alone): 4 µg/mL and 8 µg/mL
MICBL (P. aeruginosa PA88949; MER alone): 16 µg/mL and 32 µg/mL
MICBL (P. aeruginosa PA109084; MER alone): 16 µg/mL
MICBL (P. aeruginosa PA107092; MER alone): 32 µg/mL and 64 µg/mL

CO[C@H]1/C=C/O[C@@]2(C)Oc3c(C)c(O)c4c(O)c(c(/C=N/N5CCN(C)CC5)c(O)c4c3C2=O)NC(=O)/C(C)=C\C=C\[C@H](C)[C@H](O)[C@@H](C)[C@@H](O)[C@@H](C)[C@H](OC(C)=O)[C@@H]1C [RIF, rifampicin]
MICRIF (P. aeruginosa PAO1 [3]; CAMHB): 32 µg/mL
MICRIF (P. aeruginosa PAO1 [3]; CAMHB with 20 mM Mg2+): 32 µg/mL

NC[C@H]1O[C@H](O[C@H]2[C@H](O)[C@@H](O[C@H]3O[C@H](CO)[C@@H](O)[C@H](N)[C@H]3O)[C@H](N)C[C@@H]2N)[C@H](N)C[C@@H]1O [TOB, tobramycin]
MIC (E. coli ATCC 25922): 2 µg/mL (≈ 4.28 µM)
synergy with NOV, RIF, MIN, LEV, CAZ (P. aeruginosa PAO1 [4]): did not synergize
MIC (P. aeruginosa PAO1 [5]): 0.5 µg/mL (≈ 1.07 µM)
MIC (A. baumannii ATCC 17978): 0.5 µg/mL (≈ 1.07 µM)

polymyxin B nonapeptide [PMBN]
MIN potentiation relative to trimer 2c (P. aeruginosa PAO1 [6]): 4 fold
MICBL/BLI [MIC with 3 or PMBN] (P. aeruginosa PA86052 [7]; [10]): 0.0625 µg/mL
fold potentiation (P. aeruginosa PA86052 [7]; [11]): 1024 fold
MICBL/BLI [MIC with 3 or PMBN] (P. aeruginosa PA86052 [7]; [12]): 0.25 µg/mL
fold potentiation (P. aeruginosa PA86052 [7]; [13]): 512 fold
MICBL/BLI [MIC with 3 or PMBN] (P. aeruginosa PA86052 [7]; [14]): 0.0625 µg/mL
fold potentiation (P. aeruginosa PA86052 [7]; [15]): 128 fold
MICBL/BLI [MIC with 3 or PMBN] (P. aeruginosa PA86052 [7]; [16]): 0.125 µg/mL
fold potentiation (P. aeruginosa PA86052 [7]; [17]): 512 fold
MICBL/BLI [MIC with 3 or PMBN] (P. aeruginosa PA86052 [7]; [18]): 0.0312 µg/mL
fold potentiation (P. aeruginosa PA86052 [7]; [19]): 512 fold
NPN fluorescence (OM permeabilization) (P. aeruginosa PAO1 [8]): increased fluorescence
MICBL/BLI [MIC with 3 or PMBN] (P. aeruginosa PA108590 [9]; [10]): 2 µg/mL
fold potentiation (P. aeruginosa PA108590 [9]; [11]): 16 fold
MICBL/BLI [MIC with 3 or PMBN] (P. aeruginosa PA108590 [9]; [12]): 4 µg/mL
fold potentiation (P. aeruginosa PA108590 [9]; [13]): 32 fold
MICBL/BLI [MIC with 3 or PMBN] (P. aeruginosa PA108590 [9]; [14]): 2 µg/mL
fold potentiation (P. aeruginosa PA108590 [9]; [15]): 2 fold
MICBL/BLI [MIC with 3 or PMBN] (P. aeruginosa PA108590 [9]; [16]): 1 µg/mL
fold potentiation (P. aeruginosa PA108590 [9]; [17]): 32 fold
MICBL/BLI [MIC with 3 or PMBN] (P. aeruginosa PA108590 [9]; [18]): 4 [4] μg/mL
fold potentiation (P. aeruginosa PA108590 [9]; [19]): 1 fold
